Assay results as given in ChEMBL document CHEMBL3272092, “Synthesis and antihypertensive activity of 5-thio-2-pyridinecarboxylic acid derivatives” (J Med Chem, 1978).

How the values were obtained:
Rattus norvegicus [1] = assay: Antihypertensive activity in spontaneous hypertensive rat model assessed as decrease in blood pressure at 100 mg/kg, po administered for 2 to 4 days measured on day 2 to day 4; format: functional
Outline: (§1)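 SHR, 4–6 per drug, were dosed daily by gavage for 2 or 4 consecutive days in 3% cornstarch, 5% PEG-400 and 1 drop Tween 80 per mL. After 1 h acclimation, systolic pressure was read by tail-cuff (inflated to 250 mmHg, then lowered; pulse reemergence), at least three readings, at 1, 2, 3 and 24 h post-dose. The peak fall is scored: +, <20 mm up to >80 mm.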

Squirrel monkey [2] = assay: Toxicity in normotensive squirrel monkey model assessed as change in heart rate at 100 mg/kg, po qd measured on day 4; format: organism-based, Saimiri sciureus; design: dose 100 mg/kg, route oral; settings: in vivo
Outline: (§2)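 Heart rate in restrained, tail-warmed squirrel monkeys was counted manually from the tail-cuff pressure record. Daily gavage used a suspension in 3% cornstarch, 5% PEG-400 and 1 drop Tween 80 per 10 mL. Monitoring was at 1.5, 3, 5 and 24 h after each dose, and the peak change per administration is reported. Paired t test.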

Canis familiaris [3] = assay: Toxicity in unanesthetized renal hypertensive Mongrel dog model assessed as emesis at 100 mg/kg, po qd measured on day 1 to 4; format: organism-based, Canis lupus familiaris; design: dose 100 mg/kg, route oral; settings: in vivo
Squirrel monkey [4] = assay: Antihypertensive activity in normotensive squirrel monkey model assessed as decrease in systolic blood pressure at 100 mg/kg, po qd measured on day 3 by sphygmomanometry; format: functional, Saimiri sciureus, Artery
Outline: (§3)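 Restrained squirrel monkeys of either sex with tails warmed by infrared lamp. Systolic pressure was measured indirectly with a tail-base occlusion cuff and pulse transducer. Doses were given daily by gavage as a suspension in 3% cornstarch, 5% PEG-400 and 1 drop Tween 80 per 10 mL. Readings were taken 1.5, 3, 5 and 24 h post-dose. Values are the peak change after each dose, analysed by paired t test.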

Squirrel monkey [5] = assay: Toxicity in normotensive squirrel monkey model assessed as change in heart rate at 100 mg/kg, po qd measured on day 2; format: organism-based, Saimiri sciureus; design: dose 100 mg/kg, route oral; settings: in vivo; outline: as §2
Rattus norvegicus [6] = assay: Antihypertensive activity in spontaneous hypertensive rat model assessed as decrease in blood pressure at 200 mg/kg, po administered for 2 to 4 days measured on day 2 to day 4; format: functional; outline: as §1
Squirrel monkey [7] = assay: Antihypertensive activity in normotensive squirrel monkey model assessed as decrease in systolic blood pressure at 100 mg/kg, po qd measured on day 1 by sphygmomanometry; format: functional, Saimiri sciureus, Artery; outline: as §3
Squirrel monkey [8] = assay: Toxicity in normotensive squirrel monkey model assessed as change in heart rate at 100 mg/kg, po qd measured on day 3; format: organism-based, Saimiri sciureus; design: dose 100 mg/kg, route oral; settings: in vivo; outline: as §2
Canis familiaris [9] = assay: Toxicity in unanesthetized renal hypertensive Mongrel dog model assessed as change in heart rate at 100 mg/kg, po qd measured on day 1; format: organism-based, Canis lupus familiaris; design: dose 100 mg/kg, route oral; settings: in vivo
Outline: (§4)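 Heart rate in unanesthetized renal hypertensive dogs was counted manually from the transducer-recorded arterial pressure trace. Oral dosing was once daily as solid in a gelatin capsule. Readings were at 1.5, 3, 6 and 24 h post-dose, and the maximum change per daily session is reported.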

Canis familiaris [10] = assay: Toxicity in unanesthetized renal hypertensive Mongrel dog model assessed as change in heart rate at 100 mg/kg, po qd measured on day 2; format: organism-based, Canis lupus familiaris; design: dose 100 mg/kg, route oral; settings: in vivo; outline: as §4
Squirrel monkey [11] = assay: Antihypertensive activity in normotensive squirrel monkey model assessed as decrease in systolic blood pressure at 100 mg/kg, po qd measured on day 4 by sphygmomanometry; format: functional, Saimiri sciureus, Artery; outline: as §3
Canis familiaris [12] = assay: Antihypertensive activity in unanesthetized renal hypertensive Mongrel dog model assessed as change in mean blood pressure at 100 mg/kg, po qd measured on day 2; format: functional, Canis lupus familiaris
Outline: (§5)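 Unanesthetized renal hypertensive dogs. Arterial pressure was recorded via a hypodermic needle and polyethylene tubing to a pressure transducer. Drug was given orally once daily as solid in a gelatin capsule. Pressure was determined 1.5, 3, 6 and 24 h after each dose, and the maximum change over each daily monitored session is reported.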

Squirrel monkey [13] = assay: Toxicity in normotensive squirrel monkey model assessed as change in heart rate at 100 mg/kg, po qd measured on day 1; format: organism-based, Saimiri sciureus; design: dose 100 mg/kg, route oral; settings: in vivo; outline: as §2
Canis familiaris [14] = assay: Antihypertensive activity in unanesthetized renal hypertensive Mongrel dog model assessed as change in mean blood pressure at 100 mg/kg, po qd measured on day 1; format: functional, Canis lupus familiaris; outline: as §5
Squirrel monkey [15] = assay: Antihypertensive activity in normotensive squirrel monkey model assessed as decrease in systolic blood pressure at 100 mg/kg, po qd measured on day 2 by sphygmomanometry; format: functional, Saimiri sciureus, Artery; outline: as §3
Rattus norvegicus [16] = assay: Toxicity in spontaneous hypertensive rat model assessed as bradycardia at 100 to 200 mg/kg, po administered for 2 to 4 days; format: organism-based; design: route oral; settings: in vivo
Outline: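 Heart rate in SHR was counted from tail-cuff pressure pulses after 1 h acclimation. Rats (4–6 per drug) were gavaged daily for 2 or 4 days at 100 mg/kg (sometimes 200 mg/kg) in 3% cornstarch, 5% PEG-400 and 1 drop Tween 80 per mL. Recordings were at 1, 2, 3 and 24 h after each dose.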

## O=C(O)c1ccc(SCc2ccc(Cl)cc2)cn1
Rattus norvegicus [1]
  Activity: >40 mmHg

## CCCC(Sc1ccc(C(=O)O)nc1)c1cccc(C(F)(F)F)c1 (centres undefined)
Rattus norvegicus [1]
  Activity: >20 mmHg

## O=C(O)c1ccc([S+]([O-])Cc2cccc(C(F)(F)F)c2)cn1 (centres undefined)
Squirrel monkey [2]
  Activity: -33 bpm
Canis familiaris [3]
  Activity: Non-toxic
Squirrel monkey [4]
  Activity: -19 mmHg
Squirrel monkey [5]
  Activity: -83 bpm
Rattus norvegicus [6]
  Activity: > 60 mmHg
Squirrel monkey [7]
  Activity: -30 mmHg
Squirrel monkey [8]
  Activity: -73 bpm
Rattus norvegicus [1]
  Activity: >40 mmHg
Canis familiaris [9]
  Activity: 10 bpm
Canis familiaris [10]
  Activity: 2 bpm
Squirrel monkey [11]
  Activity: -19 mmHg
Canis familiaris [12]
  Activity: -10 mmHg
Squirrel monkey [13]
  Activity: -43 bpm
Canis familiaris [14]
  Activity: -7 mmHg
Squirrel monkey [15]
  Activity: -29 mmHg
Rattus norvegicus [16]
  Activity: Toxic

## O=C([O-])c1ccc([S+]([O-])Cc2ccc(Cl)cc2Cl)cn1.[Na+] (centres undefined)
Rattus norvegicus [1]
  Activity: >20 mmHg

## O=C(O)c1ccc(SCCCc2ccccc2)cn1
Rattus norvegicus [1]
  Activity: >20 mmHg

## O=C(O)c1ccc(SCc2ccccc2)cn1
Rattus norvegicus [1]
  Activity: >40 mmHg

## COc1ccc(CSc2ccc(C(=O)[O-])nc2)cc1.[Na+]
Rattus norvegicus [1]
  Activity: <20 mmHg

## O=C([O-])c1ccc(SCc2ccc(Cl)c(Cl)c2)cn1.[Na+]
Rattus norvegicus [1]
  Activity: <20 mmHg

## O=C([O-])c1ccc(SCc2c(Cl)cccc2Cl)cn1.[Na+]
Rattus norvegicus [1]
  Activity: <20 mmHg
